# This is a sample that favours compounds with a hit; in the whole collection about 1.9% have one here.
# SR-BI HDL uptake: mouse SR-BI HDL lipid transfer inhibition; ldlA[mSR-BI] CHO cells, DiI-HDL uptake fluorescence, 3 h; inhibition, % at 12.5 µM; actives 0.96% (n = 320,000);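 active means mean replicate inhibition of at least 70% and a set share of replicates each scoring 70 or more; inconclusive means meets just one of the two criteria; inactive means fails both criteria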
# Neddyl block: blocks human cullin neddylation; P61081+Q13564; TR-FRET cullin neddylation, biochemical; inhibition, % at 25 µM; actives 0.58% (n = 360,000); in the data active means inhibition above about 36%
# UBC13 polyUb: blocks human UBC13 polyubiquitin chain formation | P61088 | TR-FRET | inhibition, % at 20 µM | actives 0.47% (n = 330,000); in the data active means inhibition above about 45%, passing the limit was not always enough; inconclusive means no clear call, values can overlap the other calls
# Target sequence (P61088 whole entry, looked up): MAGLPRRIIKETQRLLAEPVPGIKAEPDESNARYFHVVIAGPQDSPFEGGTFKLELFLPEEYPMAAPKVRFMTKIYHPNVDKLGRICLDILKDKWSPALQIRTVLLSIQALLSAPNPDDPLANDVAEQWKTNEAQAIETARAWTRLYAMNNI
# SR-BI DiI-HDL act: enhances SR-BI lipid uptake from DiI-HDL; CHO ldlA[mSR-BI] cells, DiI-HDL uptake fluorescence, 3 h; 100 = double the neutral-control signal; actives 0.096% (n = 320,000); activation, % at 12.5 µM;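 active means mean replicate activation of at least 60% and every replicate at or above 60%; inconclusive means mean or all-replicate condition met, but not both; inactive means mean below 60% and not all replicates reaching 60%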
#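 Material – SR-BI-overexpressing, LDLR-lacking CHO cells · Medium – BSA-supplemented, HEPES-buffered Ham's F12, pH 7.4 · Doses – single concentration · Times – compound with DiI-HDL co-incubation, 3 h at 37 °C · Measured by – bottom-read fluorescence, 550/595 nm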
# Casp3 UBC13 ctr: inhibits human caspase-3 in UBC13 counter-screen; shares compounds with UBC13 polyUb; Recombinant caspase-3, Caspase-Glo 3/7 luminescence, 60 min; inhibition, % at 20 µM; actives 4% (n = 1,400);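 active means mean inhibition across replicates above about 26%, limit read from the data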
# Target sequence (P42574 whole entry, looked up): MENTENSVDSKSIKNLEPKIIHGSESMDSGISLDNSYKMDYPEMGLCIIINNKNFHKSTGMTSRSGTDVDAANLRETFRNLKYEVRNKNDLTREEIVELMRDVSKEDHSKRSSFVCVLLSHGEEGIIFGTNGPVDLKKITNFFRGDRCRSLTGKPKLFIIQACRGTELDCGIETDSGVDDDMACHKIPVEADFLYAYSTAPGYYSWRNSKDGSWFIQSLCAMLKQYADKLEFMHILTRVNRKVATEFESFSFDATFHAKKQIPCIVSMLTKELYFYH
# UBC13 confirm: confirmation of human UBC13 polyubiquitin inhibitors. shares compounds with UBC13 polyUb. UBC13 polyubiquitination, TR-FRET, biochemical. inhibition, % at 10 µM. actives 68% (n = 1,400). AID 488859; in the data active means inhibition above about 45%; inconclusive means no clear call, values can overlap the other calls
# Numbers stand for hits; n = inactive; u = inconclusive; x = no result shown.
SMILES,SR-BI HDL uptake,Neddyl block,UBC13 polyUb,SR-BI DiI-HDL act,Casp3 UBC13 ctr,UBC13 confirm
CCOc1ccc(NC(=O)CN2CCN(CC(=O)c3ccc(OC)c(OC)c3)CC2)cc1,n,n,n,n,x,x
C#CCOCCOCCOCCNc1nc(N2CCN(C(=O)CCCCCCCCCCNC(=O)Cn3cc(CCCCCN)nn3)CC2)nc(N2CCN(C(=O)CCCCCCCCCCNC(=O)[C@@H](CCSC)n3cc(CCO)nn3)CC2)n1,n,n,119,n,n,125
Cc1onc(-c2ccccc2)c1C(=O)Nc1cccc2nsnc12,n,n,49,n,n,n
Cc1ccc(Nc2nc(NCCO)c3ccccc3n2)cc1C,n,n,52,n,n,82
Cc1cccc2c1-c1sc(C(=O)NCCCN3CCC(C)CC3)cc1CO2,n,n,53,n,n,86
COc1ccc(NC(=O)c2cc(-c3ccccc3)nc3c2cnn3C(C)C)c(OC)c1,n,n,n,n,x,x
CCCOc1ccc(C(=O)Nn2c(C)nc3ccccc3c2=O)cc1,n,n,96,n,n,108
Cc1occc1C(=O)N/N=C/c1sc(N2CCOCC2)nc1-c1ccccc1,n,n,n,n,x,x
O=C(CSCc1ccc([N+](=O)[O-])cc1)N/N=C/c1ccncc1,n,n,68,n,n,75
CCc1nn(CC(=O)NCCCN2CCN(CC)CC2)c(=O)c2cc3occc3n12,n,n,n,n,x,x
NS(=O)(=O)c1ccc(NC(=O)COC(=O)COc2ccc(Br)cc2)cc1,x,n,n,x,x,x
Cc1c(C(=O)Nc2ccc(Cl)cc2)c2ccccn2c1C(=O)c1ccc(F)cc1,n,n,n,n,x,x
CN(C(=O)CSc1nnc(C(F)(F)F)n1C)c1c(N)n(Cc2ccccc2)c(=O)[nH]c1=O,x,n,x,x,x,x
FC(F)(F)c1cc(CCN2CCNC[C@H]2Cc2cccc3ccccc23)cc(C(F)(F)F)c1,n,n,96,n,n,98
NCCCC[C@@H](C(=O)N1CCNCC1)n1cc(CN)nn1,n,n,60,n,n,47
OC(CNCC1CCCO1)Cn1c2ccc(Cl)cc2c2cc(Cl)ccc21 (stereo not given),n,n,49,n,n,89
COc1ccccc1NC(=O)CCCN1C(=O)C2CC=CCC2C1=O (stereo not given),n,n,n,n,x,x
S=c1nc[nH]c2c1[nH]c1ccccc12,n,n,82,n,n,103
Cc1c(-c2ccc(Cl)cc2)oc(=O)c2c(N)n(-c3ccccc3)nc12,n,n,n,n,x,x
CSc1nccc(Nc2ccccc2)c1C#N,n,n,47,n,n,u
Cc1ccc(C2=NN(C(=O)CCl)C(c3ccco3)C2)o1 (stereo not given),x,n,n,x,x,x
COc1cc(NC(=O)c2ccc(Cl)cc2)c(Cl)cc1NC(=O)c1cccnc1,n,x,n,n,x,x
O=C(c1ccccc1)N1CCOC12CCN(c1ncc(C(F)(F)F)cc1Cl)CC2,n,n,n,n,x,x
C#CCOCCOCCOCCNc1nc(N2CCN(C(=O)CCCCCCCCCCNC(=O)Cn3cc(CCCCCN)nn3)CC2)nc(N2CCN(C(=O)CCCCCCCCCCNC(=O)Cn3cc(CCCCCN)nn3)CC2)n1,n,n,118,n,n,121
COc1ccc(C(=O)NCc2ccco2)cc1S(=O)(=O)NC1CC1,n,n,n,n,x,x
SMILES,SR-BI HDL uptake,Neddyl block,UBC13 polyUb,SR-BI DiI-HDL act,Casp3 UBC13 ctr,UBC13 confirm
CC(C)OCCCNc1nc2c(-c3ccccc3)nnn2c2ccccc12,x,x,46,x,n,n
O=C(CSCc1ccc([N+](=O)[O-])cc1)N/N=C/c1cccnc1,n,n,86,n,n,96
COc1ccc(C(=O)Nn2c(C)nc3ccccc3c2=O)cc1,n,n,82,n,n,84
Oc1cccc(C=NN=C2c3ccccc3-c3ccccc32)c1,n,n,x,n,x,x
Cc1sc2ncnc(N)c2c1C,n,n,61,n,n,49
Cc1nc2ccccc2c(=O)n1NC(=O)/C=C/c1ccc(Br)cc1,n,n,60,n,n,53
C#CCOCCOCCOCCNc1nc(N2CCN(C(=O)CCCCCCCCCCNC(=O)[C@H](CO)n3cc(CCCSC)nn3)CC2)nc(N2CCN(C(=O)CCCCCCCCCCNC(=O)[C@H](CCCN=C(N)N)n3cc(C[C@@H](C)CC)nn3)CC2)n1,n,n,122,n,n,121
CCN1CCN(Cc2ccc(NC(=O)c3ccc(C)c(/C=C/c4cnc(Nc5cc(N6CCNCC6)nc(C)n5)cn4)c3)cc2C(F)(F)F)CC1,n,x,123,n,n,116
COc1ccc(F)cc1-c1cc(C(=O)Nc2ccc(NC(C)=O)cc2)[nH]n1,x,n,x,x,x,x
COCCNc1nc2c(-c3cccc(C(F)(F)F)c3)nnn2c2ccccc12,n,n,47,n,n,u
C#CCOCCOCCOCCNc1nc(N2CCN(C(=O)CCCCCCCCCCNC(=O)[C@H](CO)n3cc(CCCSC)nn3)CC2)nc(N2CCN(C(=O)CCCCCCCCCCNC(=O)[C@H](CCCCN)n3cc(CCO)nn3)CC2)n1,n,n,113,n,n,124
CNC(=O)c1nc(C)c(C2(C)CC(c3ccccc3)=NO2)s1 (stereo not given),n,n,n,n,x,x
C#CCOCCOCCOCCNc1nc(N2CCN(C(=O)CCCCCCCCCCNC(=O)Cn3cc(CCCCCN)nn3)CC2)nc(N2CCN(C(=O)CCCCCCCCCCNC(=O)[C@@H](CCC(=O)O)n3cc(CCCCCN)nn3)CC2)n1,n,n,96,n,n,79
O=C(Nc1ccc(Cl)cc1)Nc1ccc(Cl)c(Cl)c1,x,x,n,x,x,x
N#Cc1cc(Oc2cccc3cccnc23)c(-n2nnc3ccccc32)cc1C#N,n,n,n,n,x,x
COCCCNC(=O)CCC(=O)Nc1ccc2nc(N3CCOCC3)cc(C)c2c1,n,x,n,n,x,x
C/C(=N\NC(=O)CSCc1ccc([N+](=O)[O-])cc1)c1cccc(Br)c1,n,n,47,n,n,n
O=C(CSc1nnc2ccc(-c3ccncc3)nn12)Nc1ccc(F)cc1,n,n,n,n,x,x
Cc1cc(C)n2nc(-c3ccc(F)cc3)cc2n1,x,n,x,x,x,x
COCCNC(=S)N=Nc1c(O)[nH]c2c(C)cc(C)cc12,n,n,87,n,n,102
C#CCOCCOCCOCCNc1nc(N2CCN(C(=O)CCCCCCCCCCNC(=O)Cn3cc(C[C@@H](C)O)nn3)CC2)nc(N2CCN(C(=O)CCCCCCCCCCNC(=O)[C@H](CCCN=C(N)N)n3cc(C[C@@H](C)CC)nn3)CC2)n1,n,n,124,n,n,119

# Screening results: PubChem, several laboratories
